ChEMBL document CHEMBL1914450, “1,7-Naphthyridine 1-oxides as novel potent and selective inhibitors of p38 mitogen activated protein kinase” (J Med Chem, 2011)
In brackets after ≈: the same amount, converted by molar mass.

Experiments:
[1] = (§1) Bioavailability in Wistar rat at 10 mg/kg, po and at 1 mg/kg, iv measured up to 6 hrs; assay type: ADME, organism-based; details: Wistar, in vivo
In short: (§2)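 Male Wistar rats received 1 mg/kg iv or 10 mg/kg po. Blood was drawn from the retro-orbital plexus at set time points and centrifuged (3000 rpm, 10 min, 4 °C). Plasma was stored at −20 °C and prepared by protein precipitation for analysis. Oral exposure was measured over 0–6 h. Values are mean ± SD, n = 2.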

[2] = Volume of distribution at steady state in Wistar rat at 1 mg/kg, iv by UPLC-MS/MS analysis; assay type: ADME, organism-based; parameters: dose 1 mg/kg, route intravenous; details: in vivo, read-out: Vdss
In short: (§3)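 Wistar rats dosed 1 mg/kg iv or 10 mg/kg po. Blood drawn from the retro-orbital plexus at set time points. Plasma separated by centrifugation (3000 rpm, 10 min, 4 °C) and stored at −20 °C until analysis. Values are mean of n = 2.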

[3] = Clearance in Wistar rat at 1 mg/kg, iv by UPLC-MS/MS analysis; assay type: ADME, organism-based; parameters: dose 1 mg/kg, route intravenous; details: in vivo; in short: as §2
[4] = Half life in Wistar rat at 1 mg/kg, iv by UPLC-MS/MS analysis; assay type: ADME, organism-based; parameters: dose 1 mg/kg, route intravenous; details: in vivo; in short: as §2
[5] = Cmax in Wistar rat at 10 mg/kg, po by UPLC-MS/MS analysis; assay type: ADME, organism-based; parameters: dose 10 mg/kg, route oral; details: in vivo; in short: as §2
[6] = (§4) AUC (0 to 6 hrs) in Wistar rat at 10 mg/kg, po by UPLC-MS/MS analysis; assay type: ADME, organism-based, Plasma; parameters: time < 6 hr, dose 10 mg/kg, route oral; details: Wistar, plasma; in short: as §2
[7] = Tmax in Wistar rat at 10 mg/kg, po by UPLC-MS/MS analysis; assay type: ADME, organism-based; parameters: dose 10 mg/kg, route oral; details: in vivo; in short: as §3
[8] = Metabolic stability in human liver microsomes assessed as metabolic rate at 5 uM after 30 mins by UPLC-MS/MS analysis; assay type: ADME, Microsome; details: read-out: Activity
In short: (§5)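 Test compound at 5 μM incubated 30 min at 37 °C with liver microsomes (1 mg/mL protein), with and without NADPH. Parent compound quantified by UPLC-MS/MS. Metabolic rate taken from parent peak area with NADPH versus without.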

[9] = tested on: Rattus norvegicus; experiment: as §1; assay type: ADME, organism-based; details: in vivo, 6 h; in short: as §2
[10] = Metabolic stability in rat liver microsomes assessed as metabolic rate at 5 uM after 30 mins by UPLC-MS/MS analysis; assay type: ADME, Microsome; details: read-out: Activity; in short: as §5
[11] = Solubility of the compound at pH 1.0; assay type: physicochemical; details: buffer
[12] = tested on: Rattus norvegicus; experiment: as §4; assay type: ADME, organism-based, Plasma; parameters: time < 6 hr, dose 10 mg/kg, route oral; details: in vivo, 6 h; in short: as §2
[13] = Solubility of the compound at pH 7.4; assay type: physicochemical; details: buffer

SMILES | bioavailability [1] | Vd [2] | clearance [3] | half-life [4] | Cmax [5] | AUC(0-t) at 6 h [6] | Tmax [7] | metabolised at 0.5 h, 5 µM [8] | F [9] | metabolised at 0.5 h, 5 µM [10] | solubility [11] | AUC [12] | solubility [13]
[O-][n+]1ccc2c(-c3ccc(F)cc3F)cc(C3CCNCC3)nc2c1-c1c(Cl)cccc1Cl | 16% | 13.7 L/kg | 102 mL/min/kg | 2.3 h | 200 nM | 0.48 µM·h | 0.3 h | – | – | – | – | – | –
[O-][n+]1ccc2c(-c3ccc(F)cc3F)cc(NC3CCNCC3)nc2c1-c1c(F)cccc1F | < 10% | 10.3 L/kg | 59 mL/min/kg | 4.6 h | 90 nM | 0.05 µM·h | 0.3 h | – | – | – | – | – | –
Cc1ccccc1-c1c2nccc(-c3ccc(F)cc3F)c2cc[n+]1[O-] | – | 1.7 L/kg | – | 7.4 h | 5300 nM | – | 3.5 h | < 5% | 38% | 9% | 41 µg/mL (≈ 118 µM) | 29.5 µM·h | 27 µg/mL (≈ 77.5 µM)
